Screens deposited in PubChem BioAssay by several laboratories.
Most compounds without a hit are left out; they make up all but 6.8% or so of the library.
ALR H2O2 inh: blocks human ALR sulfhydryl oxidase activity. inhibition, % (test concentration not listed). purified ALR, DTT oxidation, H2O2 HRP-luminol luminescence. 290,000 tested, 3.8% active. P55789;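 active = mean replicate inhibition above about 79%, with every replicate also reaching it, limit read from the data; inconclusive = only one of the two criteria met; inactive = mean below limit and not every replicate reaching it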
Target sequence (P55789 whole entry, looked up): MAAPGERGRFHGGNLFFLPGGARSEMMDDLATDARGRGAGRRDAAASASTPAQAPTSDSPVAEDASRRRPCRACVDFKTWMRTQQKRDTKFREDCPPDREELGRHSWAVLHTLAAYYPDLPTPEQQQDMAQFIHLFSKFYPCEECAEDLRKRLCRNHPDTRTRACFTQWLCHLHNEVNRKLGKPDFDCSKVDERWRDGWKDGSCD
HSF1 activator: increases HSF-1 driven luciferase reporter signal; 300,000 tested, 1.7% active; NIH3T3-HGL HSF-1 luciferase reporter, MG132, 8 h; 100% = twice DMSO control signal; activation, % at 9 µM;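 active = mean replicate activation of at least 50% with a set share of replicates each reaching 50%; inconclusive = only one of those two conditions met; inactive = mean below 50% and too few replicates reaching it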;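 note: 0% = median of the neutral control wells and 100% = twice that signal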
PHOSPHO1 block: inhibitors of human PHOSPHO1 phosphatase; AID 1565; 290,000 tested, 1.1% active; recombinant PHOSPHO1, absorbance phosphatase assay; inhibition, % at 13.3 µM; in the data active = inhibition above about 60%
Target sequence (Q8TCT1 whole entry, looked up): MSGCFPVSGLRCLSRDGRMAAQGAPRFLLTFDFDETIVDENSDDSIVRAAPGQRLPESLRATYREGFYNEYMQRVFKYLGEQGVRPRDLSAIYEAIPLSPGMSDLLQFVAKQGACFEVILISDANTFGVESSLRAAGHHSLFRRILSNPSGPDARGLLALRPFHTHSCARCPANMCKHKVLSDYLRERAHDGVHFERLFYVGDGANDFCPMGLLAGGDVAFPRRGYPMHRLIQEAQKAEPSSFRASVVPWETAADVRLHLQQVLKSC
HSF1 inh: HSF1 inhibition. NIH3T3-HGL HSE-luciferase, MG132-induced, luminescence 8 h; hits give low values. activity change, negative = inhibition, % at 7.5 µM (by protocol). 300,000 tested, 0.77% active. AID 2098;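 active = more than half of replicate wells show activity change below -50%, luminescence cut by over half; inconclusive = some wells, but at most half, below -50%; inactive = no replicate well below -50%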;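 note: luciferase reports HSF-1 transcriptional activity via heat shock element; 0% = median of DMSO wells and -100% = zero luminescence signal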
core dimer inh: blocks dimerization of HCV core protein | 300,000 tested, 0.33% active | TR-FRET GST/Flag-core106 dimerization, 1536-well | AID 1899 | inhibition, % at 5 µM;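 active = inhibition above the mean of all tested compounds plus 3 SD, set per screening campaign, cut at about 45% in these data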
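test system = GST/Flag-tagged HCV core106 proteins | probe or stimulus = Eu donor and XL665 acceptor anti-tag antibodies | times = compound-protein-antibody incubation 4 h at 22.5 °C | signal = TR-FRET, excitation 340 nm, emission 617 and 671 nm | measure = percent inhibition of core106 dimerization signal | controls = wells lacking GST-core106 and wells with excess unlabelled core106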
AI-2 QS modul: modulates the Vibrio harveyi AI-2 quorum sensing system. Vibrio harveyi JMH597 AI-2 luminescence/OD600 ratio, 9 h; hits give low values; strain lacks LuxN and CqsS sensors; 0 = neutral-control median. activity change, % at 7.5 µM. 300,000 tested, 0.4% active; in the data active = activity change below about -75%, passing the limit was not always enough; inconclusive = no clear call, values can overlap the other calls;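 note: luminescence divided by OD600 gain over 9 h not by final OD600 alone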
The depositor's hits bear a star; ? = inconclusive; nt = not tested or not shown.

SMILES | ALR H2O2 inh | HSF1 activator | PHOSPHO1 block | HSF1 inh | core dimer inh | AI-2 QS modul
COCc1cc(C)nc2sc(C(=O)Nc3cccc(OC)c3)c(N)c12 | -2 | 45 | 45 | 26 | -4 | 35
O=C(CSc1nnc(-c2ccccn2)o1)Nc1ccccc1Cl | 99* | 51* | -3 | 17 | 3 | 12
O=C(/C=C/c1ccc(N2CCCCC2)c([N+](=O)[O-])c1)c1ccc(O)cc1 | 4 | 75* | 12 | 86 | 6 | 38
CC(C)CC1(C(=O)O)NC(c2ccccc2O)C2C(=O)N(C(C)C)C(=O)C21 (stereo unspecified) | 93* | 5 | 2 | -7 | 2 | 30
C=C1CC(C(=O)N/N=C/c2ccc(O)cc2)C1 | 100* | 3 | 4 | 0 | -5 | 9
CCOC(=O)C1Nc2ccc(Br)cc2C2C=CCC12 (stereo unspecified) | nt | -4 | -14 | -2 | 50* | 10
CN(CCCNC(=O)C1CCC(=O)N1Cc1ccc(F)cc1)c1ccccc1 (stereo unspecified) | 99* | 17 | 4 | 0 | 2 | 34
CC(=O)N(CCC(c1ccccc1)c1ccco1)Cc1cccs1 (stereo unspecified) | 11 | 10 | -21 | 8 | 15 | 11
O=C(NCCN1CCN(c2cccc(Cl)c2)CC1)C1CCCN(S(=O)(=O)c2cnc[nH]2)C1 (stereo unspecified) | 96* | nt | 11 | nt | 0 | nt
O=C(Cn1c(C(F)(F)F)nc2ccccc21)c1ccc(F)cc1 | 92* | -24 | -23 | -5 | -4 | 18
Cc1ccc(NC(=O)C2CCCN2C(=O)NC2CCCCC2)cc1F (stereo unspecified) | 0 | -8 | 35 | -7 | -6 | -2
CCCCCn1c(Br)nc2c1c(=O)n(CC(N)=O)c(=O)n2C | 92* | -1 | -17 | -1 | -3 | 3
Cc1ccc(/C=C/c2nc3ccccc3c(=O)[nH]2)cc1 | nt | -18 | 29 | -25 | 8 | 15
Cc1ccc(N2C(=O)CS/C2=C(\C(Cl)=C(Cl)Cl)[N+](=O)[O-])cc1 | 98* | -18 | 80* | -5 | 33 | 19
Fc1cccc(Nc2ncnc3c2cnn3-c2ccccc2)c1 | -4 | 53* | 8 | 27 | -6 | 8
Cc1ccc(NC2CCCN(C(=O)c3ccnc(Cl)c3)C2)cc1C (stereo unspecified) | 96* | -1 | 40 | 3 | -4 | 8
Cc1ccc(S(=O)(=O)Cc2ccc(C(=O)N3CCN(c4ccccn4)CC3)o2)cc1 | 97* | -2 | -12 | -2 | -1 | 19
CCOC(=O)c1[nH]c(C)c(C(=O)NCCC2=CCCCC2)c1C | -8 | 61* | -1 | 36 | 1 | 17
CCc1cc[n+](-c2nc([O-])sc2C=O)cc1 | -15 | -12 | 79* | 0 | 1 | 28
COC(=O)c1cc(OC)c(OC)cc1NC(=O)c1ccccc1C | -8 | -1 | 20 | -2 | -4 | 17
N#C/C(=C\c1ccccn1)c1nc2ccccc2s1 | 43 | 83* | 28 | 77 | -1 | 13
C#CCNC(=O)C1=C[C@@H](c2csc3ccccc23)C[C@@H](OCc2ccc(CO)cc2)O1 | -3 | 8 | 30 | -1 | 6 | 20
Nc1ccn(CC(=O)N[C@H](CO)Cc2c[nH]c3ccccc23)c(=O)n1 | 49 | nt | nt | nt | nt | nt
Cc1ccc(-c2nc(CSCC(=O)N3CCN(C(=O)c4ccco4)CC3)c(C)o2)cc1 | 99* | 8 | -13 | -5 | 2 | 5
COCCn1c(SCC(=O)OCc2ccccc2)nc2c1c(=O)[nH]c(=O)n2C | 98* | -22 | -6 | 2 | 8 | 21
SMILES | ALR H2O2 inh | HSF1 activator | PHOSPHO1 block | HSF1 inh | core dimer inh | AI-2 QS modul
Cc1ccc(C(=O)Nc2cccnc2)cc1Cl | 62 | -1 | 27 | 10 | 7 | 11
COC(=O)c1cc(=O)n(-c2ccc(F)cc2)c(=Nc2ccc(F)cc2)s1 | 7 | 57* | 6 | 48 | 2 | 40
CC1CCCCN1C(=O)CSc1nnc(-c2ccc(Cl)s2)o1 (stereo unspecified) | -4 | 20 | 60 | 16 | 5 | -9
CC1Cc2ccccc2N1C(=O)c1ccc(Br)o1 (stereo unspecified) | nt | 42 | nt | 25 | 3 | 28
COc1ccc(-c2cc(-c3ccc(O)cc3)nc(N)c2C#N)cc1 | 55 | 33 | 13 | 4 | 7 | -12
S=c1[nH]nc(-c2ccco2)n1C1CCCCC1 | 95* | -11 | -58 | -6 | 10 | 16
CCN(CCCNC(=O)C1CCC(=O)N1Cc1ccccc1Cl)c1cccc(C)c1 (stereo unspecified) | 99* | 77* | 13 | 56 | -5 | 28
O=C1/C(=C/c2cccnc2)CCc2c1[nH]c1ccccc21 | -11 | 11 | 23 | 3 | 8 | 28
CCOC(=O)CN1CC23C=CC(O2)C(C(=O)NC2CCCC2)C3C1=O (stereo unspecified) | -2 | -17 | -4 | -6 | 0 | 21
COc1ccc(N2CCN(C(=O)CCNS(=O)(=O)c3ccccc3)CC2)cc1 | 98* | 11 | -20 | 5 | 2 | 29
CCC1C(C#N)=C(SCC(N)=O)NC2=C1C(=O)CC(C)(C)C2 (stereo unspecified) | 97* | -7 | -95 | 7 | 2 | 8
CCCCNC(=O)c1onc(CSc2ccccc2)c1C(=O)O | 19 | 6 | -6 | -6 | 6 | 36
CSc1ncccc1C(=O)OCC(=O)c1cc(C)n(CC2CCCO2)c1C (stereo unspecified) | -1 | -58 | 10 | -52* | 7 | 1
CCSC1(SCC)N=C(N)C2(C#N)C(c3ccccc3)NC3=C(CCC3)C12C#N (stereo unspecified) | 96* | 29 | -18 | 21 | 9 | 18
Cc1ccnc(N2CCN(C(=O)CSc3nc4ccccc4nc3N3CCC(C)CC3)CC2)c1 | -3 | 25 | -4 | 12 | 14 | 8
Cc1c(C(=O)NNc2c(Cl)cccc2Cl)n(C)oc1=O | 98* | 5 | 8 | -6 | -2 | 20
CCc1noc(C)c1C(=O)N(C)CC(=O)Nc1cccc(OC)c1 | -2 | nt | nt | nt | nt | nt
COc1ccc(/C=N/NC(=O)C(=O)NCC2CCCO2)cc1 (stereo unspecified) | -11 | -1 | -2 | 1 | -14 | 15
CCSc1nnc(NC(=O)C(Cc2ccccc2)n2cccc2)s1 (stereo unspecified) | nt | -79 | -21 | -75* | 3 | 30
COc1ccc(/C=C2\SC(=S)N(CC(=O)OCC(=O)Nc3cc(Cl)cc(Cl)c3)C2=O)cc1 | nt | 11 | 8 | 5 | 14 | 6
Cc1cccc(-c2cc3nc(C)cc(C)n3n2)c1 | 1 | 60* | 39 | 33 | -3 | 15
Cc1noc(C)c1CSCC(=O)Nc1ccc(S(=O)(=O)C(F)F)cc1 | 1 | -69 | nt | -58* | 0 | 20
Cc1c(C)n2c(SCC(=O)Nc3cccc4ccccc34)nnc2[nH]c1=O | nt | -15 | nt | -4 | 4 | 33
CCc1ccc2nc(NC(=O)C3CSC4(C)CCC(=O)N34)sc2c1 (stereo unspecified) | 1 | 13 | nt | 14 | 3 | 26
O=C(COc1ccc([N+](=O)[O-])cc1)Nc1ccccc1C(=O)NC1CC1 | -7 | 15 | nt | 14 | -9 | nt
